The source of these data is ChEMBL document CHEMBL3580599, “Synthesis and Biological Evaluation of Novel Homoisoflavonoids for Retinal Neovascularization” (J Med Chem, 2015).

In one data set the test system is Y79. Description: Growth inhibition of human Y79 cells assessed as reduction in cell number after 48 hrs by alamarBlue based fluorescence assay. It counts as functional. The conditions noted are these: Y79, 48 h. In short, it runs like this: (§1)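 Cells (2,500 per well in growth medium) were allowed 24 h, then exposed 48 h to compound over 0.5 nM–500 μM. alamarBlue was added and fluorescence read 4 h later (ex 560/em 590 nm). Dose-response curves were fitted relative to DMSO control; compounds not reducing cell number ≥50% at the top concentration were reported as GI50 >100 μM.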

A short description of data set [1]: Growth inhibition of human 92-1 cells assessed as reduction in cell number after 48 hrs by alamarBlue based fluorescence assay. It counts as functional. Summed up: as §1
Data set [2] can be described thus: (§2) Growth inhibition of human HREC cells assessed as reduction in cell number after 48 hrs by alamarBlue based fluorescence assay. It counts as functional. In short, it runs like this:
as §1

Data set [3] is described as follows: Growth inhibition of human HUVEC cells assessed as reduction in cell number after 48 hrs by alamarBlue based fluorescence assay. Summed up:
as §1

A short description of data set [4]: Selectivity ratio of GI50 for human 92-1 cells to GI50 for human HREC cells. It counts as ADME, cell-based. The conditions noted are these: 92-1 cells and HREC cells.
Data set [5] is filed under the species Mus musculus. Description: Inhibition of retinal neovascularization in oxygen-induced retinopathy mouse model at 1 uM in each eye relative to vehicle treated control. It counts as functional, organism-based. In short, it runs like this:
(§3)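 Newborn C57BL/6 pups with nursing mother held in 75% O₂ from P7 to P12. At P12, under isoflurane, 0.5 μL of a 10 μM solution (DMSO stock diluted into PBS) was injected intravitreally into each eye, estimated to give 1 μM in vitreous. Controls got vehicle or 5 ng anti-VEGF antibody. Retinas were whole-mounted, stained with isolectin B4-Alexa 488 and imaged by confocal microscopy.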

The subject of data set [6] is HREC. Nature of the data set: Inhibition of cell migration in human HREC cells after 8 hrs scratch-wound assay. It counts as functional, cell-based. Summed up:
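HRECs (10⁵ per coated well) grown to confluence in EGM-2, starved 12 h in serum-free EBM-2, then scratched with a pipette tip and rinsed. Incubated in EGM-2 with compound at 37 °C, 5% CO₂. After 8 h, cells migrated into the scratch were counted from images.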

Data set [7] deals with HREC. Nature of the data set: Antiangiogenic activity in human HREC cells assessed as inhibition of tube formation after 8 hrs by matrigel assay. It counts as functional, cell-based. Summed up:
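HRECs, 7,500 per well in EGM-2, plated on Matrigel basement membrane with or without compound; after 8 h, imaged and tube length measured by image analysis.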

The nature of data set [8]: Induction of apoptosis in human HREC cells assessed as activated caspase 3 up to 2 uM after 4 hrs by immunofluorescence assay. Format: functional. Summed up: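 HRECs on coated coverslips, overnight in EGM-2, then treated 4 h at indicated concentrations. Fixed in 4% paraformaldehyde, permeabilized with 0.5% Triton X-100, immunostained for activated caspase 3 and imaged by confocal microscopy. Staurosporine 1 μM served as positive control.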

Data set [9] is described as follows: Induction of apoptosis in human HREC cells up to 2 uM after 4 hrs by TUNEL assay. Format: functional. Summed up: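 HRECs, 25,000 per coated coverslip, grown overnight in EGM-2, then 4 h in fresh medium with compound. Fixed in 4% paraformaldehyde 20 min at room temperature, permeabilized with 0.25% Triton X-100 20 min, then TUNEL-labelled with DAPI counterstain. Percent apoptotic cells counted on three low-power fields per coverslip. n = 3, SEM.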

A short description of data set [10]: Selectivity ratio of GI50 for human Y79 cells to GI50 for human HREC cells. Format: ADME, cell-based. The conditions noted are these: Y79 cells and HREC cells.
The nature of data set [11]: Toxicity in human HREC cells up to 2 uM by trypan blue exclusion assay. It counts as cell-based. Summed up:
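HRECs in complete EGM-2 grown to 70% confluency, then treated 48 h with compound. After trypsinization, live and dead cells, including floating cells, were counted by Trypan blue on a hemocytometer. Viability taken as live/total cells. n = 3, triplicate experiments, SEM.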

Data set [12] concerns HREC. The data set is described as §2. Format: functional. Summed up:
as §1

Data set [13] deals with HREC. Description: Induction of cell cycle arrest in human HREC cells assessed as cells accumulation at G2/M phase after 48 hrs by propidium iodide before flow cytometry analysis. It counts as functional, cell-based. Summed up:
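HRECs grown to 50% confluency in EGM-2, serum-starved overnight, then 48 h in fresh EGM-2 with compound. Fixed in 66% EtOH 2 h at 4 °C, stained with 20 μg/mL propidium iodide with 0.1% Triton X-100 and RNase for 30 min at 37 °C, then analysed by flow cytometry. Duplicate experiments.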

Data set [14] in a line: Selectivity ratio of GI50 for HUVEC cells to GI50 for human HREC cells. It counts as ADME, cell-based. The conditions noted are these: HUVEC cells and HREC cells, read-out: RatioGI50.
Data set [15] can be described thus: Induction of apoptosis in human HREC cells assessed as nuclear morphology after 8 hrs by EdU incorporation assay. Format: cell-based. In short, it runs like this:
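HRECs (25,000) on attachment-factor-coated coverslips, 24 h growth, then 12 h in serum-free EBM-2. Incubated 8 h with 10 μM EdU plus compound at various concentrations, then processed by click chemistry with DAPI counterstain and imaged. Nuclear morphology and EdU-positive cells were scored by image analysis. n = 3, at least triplicate experiments, SEM.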

The species entered for data set [16] is Mus musculus. Description: Ocular toxicity in mouse model assessed as gross morphological changes in retinal vasculature at 1 uM. It counts as organism-based. The conditions noted are these: in vivo. In short, it runs like this: as §3

Calls of active or inactive are those of the source. The rule behind the calls is not given here.

Take `C=CCOc1cc(/C=C2\COc3cc(OC)c(OC)c(OC)c3C2=O)ccc1OC`: the values for the GI50 (in the data set on Y79; in data set [1]; in [2]) were 2.8 µM, 1.1 µM and 3900 nM, respectively. In addition, the GI50 at 48 h in data set [3] came out at 12 µM.
In the same order, the values of `C=CCOc1ccc(C[C@H](NC(=O)OC(C)(C)C)C(=O)Oc2cc(CC3COc4cc(OC)c(OC)c(OC)c4C3=O)ccc2OC)cc1` (stereo partly specified) are 52 µM, > 100 µM, 160 nM and 0.091 µM.
In the same order, the values of `COc1ccc(CC2COc3cc(OC)c(OC)c(OC)c3C2=O)cc1OC(=O)[C@H](Cc1ccc(OCc2ccccc2)cc1)NC(=O)OC(C)(C)C` (stereo partly specified) are > 100 µM, > 100 µM, 510 nM and > 100 µM.
As to `COc1ccc(CC2COc3cc(OC)c(OC)c(OC)c3C2=O)cc1OC(=O)c1ccccc1` (stereo unspecified), the GI50 in the data set with Y79 is > 100 µM; in [1], > 100 µM; in [2], 650 nM. The 50% growth inhibitory concentration (GI50) at 48 h in data set [3] is > 100 µM.
On to `COc1ccc(CC2COc3cc(OC)c(OC)c(OC)c3C2=O)cc1N` (stereo unspecified), for which the figures for the 50% growth inhibitory concentration (GI50) (in the data set with Y79; in data set [1]; in data set [2]) were > 100 µM, > 100 µM and 1100 nM, respectively. Moreover, the 50% growth inhibitory concentration (GI50) at 48 h in [3] worked out at 0.51 µM.
Turning to `COc1ccc(CC2COc3cc(OC)c(OC)c(OC)c3C2=O)cc1OC(=O)[C@H](Cc1ccccc1)NS(=O)(=O)c1ccc(C)cc1` (stereo partly specified), the figures for the GI50 (with Y79; in data set [1]; in data set [2]) were > 100 µM, > 100 µM and 1500 nM, respectively. The 50% growth inhibitory concentration (GI50) at 48 h in [3] amounted to 22 µM.
For `CCNC(=O)N[C@@H](Cc1ccccc1)C(=O)Oc1cc(CC2COc3cc(OC)c(OC)c(OC)c3C2=O)ccc1OC` (stereo partly specified), the GI50 in the data set on Y79 stood at 48 µM; in data set [1], 98 µM; in [2], 1000 nM. In data set [3], the GI50 at 48 h turned out to be 34 µM.
For `COc1ccc(/C=C2\COc3cc(OC)c(OC)c(OC)c3C2=O)cc1OCc1ccccc1`, the GI50 with Y79 was 33 µM; in data set [1] it was 3.5 µM; in data set [2], 4300 nM. Besides, the concentration for 50% growth inhibition (GI50) at 48 h in [3] was 16 µM.
The matching figures for `COc1ccc(CC2COc3cc(OC)c(OC)c(OC)c3C2=O)cc1OC(=O)/C=C/c1ccccc1` (stereo unspecified): > 100 µM, > 100 µM, 170 nM and > 100 µM.
The matching figures for `COc1ccc(CC2COc3cc(OC)c(OC)c(OC)c3C2=O)cc1OC(=O)[C@H](CC(C)C)NC(=O)OC(C)(C)C` (stereo partly specified): > 100 µM, > 100 µM, 130 nM and > 100 µM.
On to `CCN(CC)C(=O)Oc1cc(CC2COc3cc(OC)c(OC)c(OC)c3C2=O)ccc1OC` (stereo unspecified), for which the GI50 with Y79 is 24 µM; in data set [1], > 100 µM; in [2], 49000 nM. The GI50 at 48 h in data set [3] was > 100 µM.
As for `COc1cc(/C=C2\COc3cc(OC)c(OC)c(OC)c3C2=O)ccc1OCc1ccccc1`, the GI50 in the data set on Y79 was 14 µM; in [1] it was 68 µM; in [2] it was 35000 nM. For the same compound, the GI50 at 48 h in [3] was determined as 52 µM.
In the same order, the values of `CCCCNC(=O)N[C@@H](Cc1ccccc1)C(=O)Oc1cc(CC2COc3cc(OC)c(OC)c(OC)c3C2=O)ccc1OC` (stereo partly specified) are 64 µM, > 100 µM, 1400 nM and > 100 µM.
The matching figures for `COc1ccc(CC2COc3cc(OC)c(OC)c(OC)c3C2=O)cc1OC(=O)[C@H](Cc1ccccc1)NC(=O)OCc1ccccc1` (stereo partly specified): > 100 µM, > 100 µM, 140 nM and > 100 µM.
As for `COc1ccc(CC2COc3cc(O)c(OC)c(O)c3C2=O)cc1O` (stereo unspecified), the GI50 with Y79 was determined as 9.8 µM; in data set [1], 48 µM; in data set [2], 220 nM. The GI50 at 48 h in data set [3] is 0.38 µM.
In the same order, the values of `COc1ccc(CC2COc3cc(OC)c(OC)c(OC)c3C2=O)cc1O` (stereo unspecified) are > 100 µM, > 100 µM, 2000 nM and 12 µM.
In the same order, the values of `COC(=O)c1cc(/C=C2\COc3cc(OC)c(OC)c(OC)c3C2=O)ccc1OC` are 6.1 µM, > 100 µM, 5600 nM and 3.2 µM.
As for `COc1ccc(CC2COc3cc(OC)c(OC)c(OC)c3C2=O)cc1OCc1ccccc1` (stereo unspecified), the GI50 in the data set on Y79 was 20 µM; in [1] it was 61 µM; in data set [2], 22000 nM. In [3], the GI50 at 48 h is > 100 µM.
In the case of `COc1ccc(CC2COc3cc(OC)c(OC)c(OC)c3C2=O)cc1OC(=O)[C@H](Cc1ccccc1)NC(=O)OC(C)(C)C` (stereo partly specified), the selectivity ratio was > 1000 in [4], 218 in data set [10] and 14 in [14]. Further, the GI50 with Y79 is 12 µM; in [1], > 100 µM; in data set [2], 55 nM. For the same compound, the inhibition result in the data set filed under Mus musculus [5] is “Active”. In addition, the inhibition result in the data set on HREC [6], in the data set with HREC [7] and in the data set with HREC [12] was “Dose-dependent effect” in each case. Moreover, the Activity in data set [8] was <10%; in data set [9], <10%; in data set [11] it was “Non-toxic”; in the data set on HREC [13], “Dose-dependent effect”; in data set [15] it was “Non-toxic”; in the data set filed under Mus musculus [16] it was “Non-toxic”. In addition, in data set [3], the GI50 at 48 h was determined as 0.75 µM.
With `COc1ccc(CC2COc3cc(OC)c(OC)c(O)c3C2=O)cc1O` (stereo unspecified), the values for the GI50 (with Y79; in [1]; in data set [2]) were > 100 µM, > 100 µM and > 100000 nM, respectively. In data set [3], the GI50 at 48 h came to 44 µM.
For `COc1cc2c(c(OC)c1OC)C(=O)/C(=C/c1ccc(O)c(O)c1)CO2`, the GI50 with Y79 came out at 4 µM; in data set [1] it was 9.5 µM; in data set [2] it was 7600 nM. Besides, in data set [3], the GI50 at 48 h was found to be 5 µM.
In the same order, the values of `COc1ccc(CC2COc3cc(OC)c(OC)c(OC)c3C2=O)cc1NC(=O)[C@H](Cc1ccccc1)NC(=O)OC(C)(C)C` (stereo partly specified) are 4.7 µM, 3.1 µM, 22000 nM and 8.6 µM.
